Experimental data gathered from unrelated publications.
Compare with care: the assays were run in different laboratories.
Target: Ephrin type-A receptor 1 (EPHA1, Homo sapiens, UniProt P21709)
Sequence (P21709 26-976, as in one of the studies): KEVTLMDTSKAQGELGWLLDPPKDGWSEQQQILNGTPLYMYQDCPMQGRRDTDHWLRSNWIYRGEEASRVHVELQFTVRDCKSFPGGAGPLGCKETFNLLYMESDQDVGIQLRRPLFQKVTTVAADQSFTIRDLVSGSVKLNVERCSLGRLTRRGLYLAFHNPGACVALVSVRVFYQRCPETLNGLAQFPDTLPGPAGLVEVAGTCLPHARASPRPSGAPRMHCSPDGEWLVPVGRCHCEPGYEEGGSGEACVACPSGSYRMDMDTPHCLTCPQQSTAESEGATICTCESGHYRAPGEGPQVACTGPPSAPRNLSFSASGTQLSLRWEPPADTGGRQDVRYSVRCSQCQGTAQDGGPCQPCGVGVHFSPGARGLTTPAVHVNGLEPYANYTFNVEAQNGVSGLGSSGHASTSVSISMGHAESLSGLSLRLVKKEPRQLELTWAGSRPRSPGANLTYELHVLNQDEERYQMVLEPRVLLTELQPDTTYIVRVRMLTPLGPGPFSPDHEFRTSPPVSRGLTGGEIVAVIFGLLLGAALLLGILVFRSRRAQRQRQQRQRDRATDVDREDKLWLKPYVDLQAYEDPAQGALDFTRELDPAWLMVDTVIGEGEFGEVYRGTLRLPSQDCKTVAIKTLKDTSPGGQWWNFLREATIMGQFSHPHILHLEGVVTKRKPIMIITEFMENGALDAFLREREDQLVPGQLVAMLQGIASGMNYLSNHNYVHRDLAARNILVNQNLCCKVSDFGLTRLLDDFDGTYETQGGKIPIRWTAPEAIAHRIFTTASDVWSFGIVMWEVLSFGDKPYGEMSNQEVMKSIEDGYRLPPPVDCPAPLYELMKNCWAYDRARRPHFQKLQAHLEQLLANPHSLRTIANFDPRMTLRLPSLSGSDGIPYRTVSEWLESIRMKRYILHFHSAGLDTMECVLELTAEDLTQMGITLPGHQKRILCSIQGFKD

O=c1[nH]c2ccccc2n1C1CCN(Cc2ccc(-c3[nH]c4cc5ncnc5cc4nc3-c3ccccc3)cc2)CC1
remaining signal (cell-free assay; 0.5 µM): 84.4%

COc1cc(Nc2ncc(F)c(Nc3ccc4c(n3)NC(=O)C(C)(C)O4)n2)cc(OC)c1OC
inhibition (binding; competition with immobilised ligand; 10 µM): 98%

CC(C)(C)c1cc(C=C(C#N)C#N)cc(Br)c1O
remaining activity (enzyme activity; inhibitor; 0.5 µM): 85.1%

Cn1cc(-c2cc(F)cc(N3CCn4c(cc5c4CCCC5)C3=O)c2CO)cc(Nc2ccc(N3CCN(C4COC4)CC3)cn2)c1=O
inhibition (enzyme activity; inhibitor; 0.1 µM): 19%

Cn1cncc1[C@@](O)(COc1ccc(C#N)cc1-c1ccc(OC(F)(F)F)cc1)c1ccc(C#N)cc1
remaining binding (cell-free assay; competition with immobilised ligand; 1 µM): 93%

Cc1nn(C)cc1-c1nc2c(N3CCN(Cc4ccc(Cl)cc4)CC3)c(Cl)cnc2[nH]1
remaining binding (binding; competition with immobilised ligand; 1 µM): 90%

Cn1cc(-c2cccc(N3CCc4c(sc5c4CC(C)(C)C5)C3=O)c2CO)cc(Nc2ccncn2)c1=O
inhibition (enzyme activity; inhibitor; 1 µM): 3%

COc1ncccc1-c1cnn2ccc(N3CCN(C(=O)OC(C)C)CC3)nc12
remaining binding (binding; competition with immobilised ligand; 1 µM): 84%

Nc1ncc(-c2nc(N3CCOCC3)nc(N3CCOCC3)n2)c(C(F)F)n1
remaining binding (cell-free assay; competition with immobilised ligand; 10 µM): 68%
